Data set [1] has as its target T1, Bile salt export pump (Homo sapiens, UniProt O95342, E297G). In words: Restoration of human BSEP E297G mutant trafficking to cell membrane in MDCK2 cells co-expressing NTCP assessed as increase in [3H]taurocholate transport measuring apparent efflux clearance across the apical membrane at 1 mM preincubated for 24 hrs prior incubation with [3H]taurocholate measured after 2 hrs by transcellular transport assay relative to control. It counts as cell-based. The conditions noted are these: mdck2, 2 h, 1000 µM. Summed up: (§1)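 MDCK II cells grown 2 days on Transwell inserts, then infected with E297G BSEP or GFP adenovirus (50 MOI). Compounds added 24 h later for 24 h. [3H]TC added basally. PS_apical is the steady-state transcellular rate over 2 h divided by the cellular [3H]TC concentration at 2 h. Mean ± SE of triplicates.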

Data set [2] concerns the target T1, Bile salt export pump. The data set is described as follows: Restoration of human BSEP E297G mutant trafficking to cell membrane in MDCK2 cells co-expressing NTCP assessed as accumulation of [3H]taurocholate at 10 uM preincubated for 24 hrs prior incubation with [3H]taurocholate measured after 2 hrs by liquid scintillation counting. It counts as cell membranes. The conditions noted are these: mdck2, 2 h. A digest of the protocol: (§2)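 Human WT or E297G BSEP delivered by recombinant adenovirus (50 MOI) into MDCK II cells on 24-well plates, 1 day after seeding. GFP adenovirus serves as control. Compounds added 24 h post-infection for 24 h. Cells washed with Krebs–Henseleit buffer pH 7.4, then incubated with [3H]TC for 2 h and washed with ice-cold buffer. Lysed in 2 N HCl, neutralized with NaOH, counted by scintillation. Read-out is the BSEP/GFP accumulation ratio.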

For data set [3], the target named is T1, Bile salt export pump. In words: Restoration of human BSEP E297G mutant trafficking to cell membrane in MDCK2 cells co-expressing NTCP assessed as decrease in [3H]taurocholate accumulation preincubated for 24 hrs prior incubation with [3H]taurocholate measured after 2 hrs by liquid scintillation counting. It counts as cell membranes. The note with it: mdck2, 2 h. Summed up: as §2

Data set [4] has as its target T1, Bile salt export pump. In words: Restoration of human BSEP E297G mutant trafficking to cell membrane in MDCK2 cells co-expressing NTCP assessed as increase in [3H]taurocholate transport measuring apparent efflux clearance across the apical membrane at 10 uM preincubated for 24 hrs prior incubation with [3H]taurocholate measured after 2 hrs by transcellular transport assay relative to control. Format: cell-based. The note with it: mdck2, 2 h. A digest of the protocol: as §1

The target in data set [5] is T1, Bile salt export pump. The data set is described as follows: Restoration of human BSEP E297G mutant trafficking to cell membrane in MDCK2 cells co-expressing NTCP assessed as accumulation of [3H]taurocholate at 100 uM preincubated for 24 hrs prior incubation with [3H]taurocholate measured after 2 hrs by liquid scintillation counting. It counts as cell membranes. The conditions noted are these: mdck2, 2 h.

For data set [6], the target named is Bile salt export pump (Homo sapiens, UniProt O95342). The data set is described as follows: Restoration of wild type human BSEP trafficking to cell membrane in MDCK2 cells co-expressing NTCP assessed as decrease in [3H]taurocholate accumulation at 10 to 100 uM preincubated for 24 hrs prior incubation with [3H]taurocholate measured after 2 hrs by liquid scintillation counting. It counts as cell membranes. The note with it: mdck2, 2 h. Summed up: as §2
Sequence of Bile salt export pump (Homo sapiens, UniProt O95342) (O95342 whole entry): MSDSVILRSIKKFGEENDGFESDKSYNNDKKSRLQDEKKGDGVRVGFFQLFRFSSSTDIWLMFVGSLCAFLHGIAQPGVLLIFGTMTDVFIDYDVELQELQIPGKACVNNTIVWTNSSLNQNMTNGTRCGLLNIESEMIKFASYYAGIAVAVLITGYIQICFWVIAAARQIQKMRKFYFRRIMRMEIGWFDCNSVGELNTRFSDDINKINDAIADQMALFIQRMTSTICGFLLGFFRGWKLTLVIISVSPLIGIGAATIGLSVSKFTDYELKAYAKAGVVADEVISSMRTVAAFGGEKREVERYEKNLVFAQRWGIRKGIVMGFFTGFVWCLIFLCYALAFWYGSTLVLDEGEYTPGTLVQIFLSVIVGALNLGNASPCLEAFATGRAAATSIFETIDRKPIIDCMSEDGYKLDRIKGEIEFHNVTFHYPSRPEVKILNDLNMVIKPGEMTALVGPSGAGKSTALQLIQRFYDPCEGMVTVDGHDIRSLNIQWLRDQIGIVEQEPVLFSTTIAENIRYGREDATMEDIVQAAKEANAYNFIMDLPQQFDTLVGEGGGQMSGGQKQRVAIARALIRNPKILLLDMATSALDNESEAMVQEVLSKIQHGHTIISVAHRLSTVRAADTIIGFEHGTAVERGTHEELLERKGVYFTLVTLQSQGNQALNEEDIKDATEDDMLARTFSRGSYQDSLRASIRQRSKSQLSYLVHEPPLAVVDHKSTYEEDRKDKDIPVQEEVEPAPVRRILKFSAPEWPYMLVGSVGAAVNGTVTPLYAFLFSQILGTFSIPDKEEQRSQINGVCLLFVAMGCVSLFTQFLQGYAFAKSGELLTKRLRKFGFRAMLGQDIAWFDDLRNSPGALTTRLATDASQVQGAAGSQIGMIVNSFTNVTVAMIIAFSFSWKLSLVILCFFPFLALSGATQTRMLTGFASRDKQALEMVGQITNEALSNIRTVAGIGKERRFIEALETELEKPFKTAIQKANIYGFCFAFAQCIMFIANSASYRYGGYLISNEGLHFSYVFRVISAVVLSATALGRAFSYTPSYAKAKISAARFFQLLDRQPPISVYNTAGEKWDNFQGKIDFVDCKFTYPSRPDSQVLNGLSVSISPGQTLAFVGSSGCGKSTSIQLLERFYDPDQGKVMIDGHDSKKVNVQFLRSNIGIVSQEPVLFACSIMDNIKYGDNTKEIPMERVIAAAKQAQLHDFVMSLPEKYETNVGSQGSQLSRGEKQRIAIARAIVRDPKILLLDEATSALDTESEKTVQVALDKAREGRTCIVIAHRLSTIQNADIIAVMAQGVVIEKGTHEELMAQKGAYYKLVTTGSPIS

T1 sequence (O95342 whole entry E297G): as the sequence (O95342 whole entry) above, with E297G counted along it

For the compound `O=C(O)CCCc1ccccc1`, the “fold change (FC)” value on Bile salt export pump [1] was 3.

As to `CCCCN(C(=O)c1ccc(OCc2c(-c3c(Cl)cccc3Cl)noc2C(C)C)cc1Cl)c1cccc(C(=O)O)c1`, on Bile salt export pump [2], the Activity was 49%.

Consider `CC(C)c1onc(-c2c(Cl)cccc2Cl)c1COc1ccc(C(=O)N(c2cccc(C(=O)O)c2)c2cccc3ccccc23)c(Cl)c1`, for which the Activity at Bile salt export pump [2] is recorded as 59%.

Consider `CC(C)c1onc(-c2c(Cl)cccc2Cl)c1COc1ccc(C(=O)N(c2cccc(C(=O)O)c2)c2ccc3ccccc3c2)c(Cl)c1`, for which the Activity at Bile salt export pump [2] is listed as 70%.

With `CC(C)c1onc(-c2ccccc2)c1COc1ccc(C(=O)N(Cc2ccccc2)c2cccc(C(=O)O)c2)c(Cl)c1`, the Activity at Bile salt export pump [2] is reported as 64%.

On to `CC(C)c1onc(-c2c(Cl)cccc2Cl)c1COc1ccc(C(=O)N(Cc2ccccc2)c2cccc(C(=O)O)c2)cc1`, for which, on Bile salt export pump [2], the Activity is 85%.

Take `Cc1cccc(C)c1-c1noc(C(C)C)c1COc1ccc(C(=O)N(Cc2ccccc2)c2cccc(C(=O)O)c2)c(Cl)c1`: at Bile salt export pump [2], the Activity is listed as 93%.

For the compound `CC(C)c1onc(-c2c(Cl)cccc2Cl)c1COc1ccc(C(=O)N(Cc2ccccc2)c2ccccc2C(=O)O)c(Cl)c1`, the Activity on Bile salt export pump [2] amounted to 80%.

`CC(C)c1onc(-c2c(Cl)cccc2Cl)c1COc1ccc(C(=O)N(Cc2ccccc2)c2ccc(C(=O)O)cc2)c(Cl)c1`: the Activity at Bile salt export pump [2] was 35%.

`COC(=O)c1cccc(N(Cc2ccccc2)C(=O)c2ccc(OCc3c(-c4c(Cl)cccc4Cl)noc3C(C)C)cc2Cl)c1`: the Activity at Bile salt export pump [2] turned out to be 93%.

As for `CC(C)c1onc(-c2c(Cl)cccc2Cl)c1COc1ccc(/C=C/c2cccc(C(=O)O)c2)c(Cl)c1`, the Activity on Bile salt export pump [2] is on record as 33%; at Bile salt export pump [3], “Dose-dependent effect”.

Turning to `CC(C)c1onc(-c2c(Cl)cccc2Cl)c1COc1ccc(C(=O)Nc2cccc(C(=O)O)c2)c(Cl)c1`, on Bile salt export pump [2], the Activity amounted to 111%.

For `CC(C)c1onc(-c2c(Cl)cccc2Cl)c1COc1ccc(C(=O)N(Cc2ccccc2)c2cccc(C(=O)O)c2)c(Cl)c1`, the Activity at Bile salt export pump [2] is 31%; on Bile salt export pump [3], “Dose-dependent effect”. Also, the “fold change (FC)” value on Bile salt export pump [4] worked out at 7.

Turning to `CC(C)c1onc(-c2c(Cl)cccc2Cl)c1COc1ccc(C(=O)N(CCc2ccccc2)c2cccc(C(=O)O)c2)c(Cl)c1`, on Bile salt export pump [2], the Activity is reported as 53%.

As to `CC(C)c1onc(-c2c(Cl)cccc2Cl)c1COc1ccc(C(=O)N(C)c2cccc(C(=O)O)c2)c(Cl)c1`, the Activity on Bile salt export pump [2] was 66%.

For `C[C@H](CCC(=O)O)[C@H]1CC[C@H]2[C@@H]3[C@H](O)C[C@@H]4C[C@H](O)CC[C@]4(C)[C@H]3CC[C@]12C` [CHENODIOL], the Activity turned out to be 46% on Bile salt export pump [5] and 50% on Bile salt export pump [2].

In the case of `C[C@H](CCC(=O)O)[C@H]1CC[C@H]2[C@@H]3[C@H](O)C[C@@H]4C[C@H](O)CC[C@]4(C)[C@H]3C[C@H](O)[C@]12C` [CHOLIC ACID], the Activity result at Bile salt export pump [6] is “Active”; at Bile salt export pump [5], 40%; at Bile salt export pump [2] it was 73%.

Consider `C[C@H](CCC(=O)O)[C@H]1CC[C@H]2[C@@H]3CC[C@@H]4C[C@H](O)CC[C@]4(C)[C@H]3C[C@H](O)[C@]12C` [DEOXYCHOLIC ACID], for which the Activity at Bile salt export pump [5] stood at 65%.

On to `C[C@H](CCC(=O)NCC(=O)O)[C@H]1CC[C@H]2[C@@H]3[C@H](O)C[C@@H]4C[C@H](O)CC[C@]4(C)[C@H]3C[C@H](O)[C@]12C` [GLYCOCHOLIC ACID], for which the Activity at Bile salt export pump [5] came to 108%.

Take `C[C@H](CCC(=O)O)[C@H]1CC[C@H]2[C@@H]3[C@@H](O)C[C@@H]4C[C@H](O)CC[C@]4(C)[C@H]3CC[C@]12C` [URSODIOL]: the Activity at Bile salt export pump [5] amounted to 43%; at Bile salt export pump [2] it was 76%.
